# Source: PubChem
# CHOP inhibitor: blocks CHOP induction under ER stress; CHO-K1 CHOP-promoter luciferase, tunicamycin-induced, 15-18 h; inhibition, % at 10 µM; 220,000 tested, 3.8% active; AID 2732;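 active = compounds that reduced the stress-induced luciferase reporter signal by more than about 70% of percent inhibition, limit read from the data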;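 also: 0% = tunicamycin plus vehicle and 100% = wells without tunicamycin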
# L major viab: reduces viability of Leishmania major promastigotes; resazurin fluorescence viability; inhibition, % at 10 µM; 200,000 tested, 9% active; AID 1063; in the data active = inhibition above about 50%;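 also: promastigotes grown with compound for 44 hours at 28 °C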
# Dynein transport: dynein cargo transport inhibition. AID 1381. 220,000 tested, 0.47% active. 3617.4 mouse cells, GR-EGFP nuclear translocation imaging; test concentration mostly 20 µM; stimulated with dexamethasone, 1 µM; active compounds read low. z-score, hits read low;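 active = plate z-score of nuclear minus cytoplasmic receptor signal below a set negative limit, without overly bright fluorescence or cell loss, cut at about -3.5 in these data, passing the limit was not always enough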;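 also: z-score of nuclear minus cytoplasmic ring GR-EGFP intensity difference per well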
#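 Buffer or medium: tet-free, stripped-serum medium; reagent: dexamethasone at 1.0 µM final, 30 min; incubation: 48 h induction, 1 h compound, 30 min dex at 37 °C; measured by: formaldehyde fixation, Hoechst nuclear stain, 10x automated fluorescence imaging; read-out: nuclear-to-cytoplasmic GR-EGFP distribution per well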
# MT stabilizer: stabilizes microtubules in HeLa cells; % tubulin-high responders, % at 10 µM; 200,000 tested, 0.83% active; HeLa tubulin immunostaining HCS, 24 h; share of cells brighter than vehicle mean+2SD; AID 2205;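 active = plate Z-score above 3 for both tubulin-high and condensed-nucleus cell shares, with cell loss under 80%, at 10 µM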;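 also: anti alpha tubulin signal scored within the nucleus-defined area of each cell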
# Autophagy mod: modulators of autophagy; 190,000 tested, 0.98% active; calls only at 10 µM (by protocol); MEF GFP-LC3 puncta imaging; test concentration mostly 10 µM;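 active = percentage of spot-positive cells more than 3 SD above its plate mean, without a fluorescence outlier flag or 80% toxicity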;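 also: spot-positive cell cutoff set from DMSO-treated cells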
# bCat nuc transl: modulators of beta-catenin nuclear translocation. nuclear translocation activity, % at 5 µM. HeLa beta-catenin nuclear translocation, immunofluorescence imaging. 190,000 tested, 0.3% active;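 active = nuclear translocation activity above 50% at 5 µM, with a well cell count of 50 or more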;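 also: per-cell ratio of nuclear to cytoplasmic median beta-catenin stain intensity; plate controls were DMSO negative control for no effect and GSK-3 inhibitor IX positive control for full effect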
#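 Test system: human HeLa cell line; Doses: 5 µM primary, 0.02–20 µM confirmation; Incubation: 24 h compound exposure, 37°C; Detection: beta-catenin immunofluorescence imaging with DAPI; Read-out: beta-catenin nuclear/cytoplasmic ratio, % activation.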
# Numbers without * were called inactive; i = inactive; · = no result shown; + = active, no number. Hits are enriched below; roughly 12% of the tested compounds scored in any of these assays.
SMILES,CHOP inhibitor,L major viab,Dynein transport,MT stabilizer,Autophagy mod,bCat nuc transl
C=CCN(CC=C)CCCOc1ccccc1C(=O)OC,6,33,-1.1,5,i,-2
c1ccc(OCCOCCN2CCc3ccccc3C2)cc1,3,98*,0.7,3,i,3
CC(C)c1ccc(NC(=O)c2ccc(NS(C)(=O)=O)cc2)cc1,-1,-3,0.43,1,+,9
CCn1cc(C(=O)NCCC2=CCCCC2)c(=O)c2cc(S(=O)(=O)N(C)C)ccc21,-10,44,-0.51,1,·,5
Cc1cc(NC(=O)CSc2nnc3c(C)cc4c(C)ccc(C)c4n23)no1,·,2,1.6,57*,i,94*
Cc1cccc(NC(=S)N2CCC(C(N)=O)(N3CCCCC3)CC2)c1C,-24,-5,-0.12,4,i,-1
CCOc1ccc(N2C(=O)CN(CC(=O)OC)C2=S)cc1,4,-5,-0.072,2,i,-1
COc1ccc(C(=O)C(CCC(CNC(C)(C)C)C(=O)c2ccc(OC)cc2)CNC(C)(C)C)cc1 (stereo unspecified),-141,100*,-2.1,2,i,13
COc1cc(O)ccc1/C=N/NC(=O)c1ccc([N+](=O)[O-])cc1,-16,4,-0.77,5,i,-2
CCOC(=O)c1ccc(NC(=O)c2ccc(NS(C)(=O)=O)cc2)cc1,-19,-5,-0.44,3,i,0
Cc1cccc(N(C(=O)CCC(=O)Nc2cc(C)on2)C(C(=O)NC2CCCC2)c2ccc(C)o2)c1 (stereo unspecified),3,89*,2.1,2,i,0
COc1ccc(OC)c(-c2csc(NC(=O)CSc3ccc(Br)cc3)n2)c1,39,53*,0.56,5,i,0
CCN(CC)CCOC(=O)C(c1ccccc1)c1ccccc1,16,-4,1.3,3,i,·
O=C(O)/C=C/c1cn(Cc2ccccc2)nc1-c1ccc(Cl)cc1,-5,-2,-2.1,2,i,0
COc1ccc(-c2csc(NC3OC(=O)c4c3ccc(OC)c4OC)n2)cc1OC (stereo unspecified),-121,·,-0.49,·,·,1
CS(=O)(=O)N(Cc1ccco1)CC(O)Cn1cc(C=O)c2ccccc21 (stereo unspecified),-24,-1,0.0099,3,i,·
O=[N+]([O-])c1cccc(N2Cc3ccccc3C2)c1,-10,-2,-0.31,2,i,0
Cc1ccccc1OCC(=O)Nc1ccc2c(c1)OCCO2,2,·,-0.21,·,·,1
COc1cccc(/C=C(/C#N)c2ccc(F)cc2)c1OCc1cccc(C(=O)O)c1,12,45,0.13,1,i,3
CCOC(=O)c1c(C)[nH]c(C(=O)NCc2ccco2)c1C,0,-2,0.91,3,i,-1
Cc1cn2c(nc(=O)c3cccnc32)s1,21,1,-0.48,2,i,-1
Cc1[nH]c2ccccc2c1C(=O)CSc1ccccc1,9,5,0.2,3,i,0
CCOC(=O)C1CCCN(S(=O)(=O)c2ccc(NC(C)=O)cc2)C1 (stereo unspecified),10,5,2.1,5,i,1
O=C(Cc1ccccc1)NC(NCCc1ccccc1)C(Cl)(Cl)Cl (stereo unspecified),6,98*,-0.14,3,i,·
CCOC(=O)C1=C(c2ccccc2)N=c2s/c(=C\c3cccc(O)c3)c(=O)n2C1c1cccs1 (stereo unspecified),90*,89*,-0.35,3,i,-8
CCN1CCN(c2ccc(NC(=O)c3ccc(C#N)cc3F)cc2Cl)CC1,16,13,0.13,2,i,-1
Cc1ccc(C(=O)c2cc([N+](=O)[O-])ccc2N2CCOCC2)c(C)c1,-3,19,-0.4,6,i,135*
O=C(NCCCn1ccnc1)c1cc(-c2ccc(Br)cc2)on1,-10,96*,1,2,i,-2
O=S(=O)(NCC(c1cccnc1)N1CCN(c2ccc(F)cc2)CC1)c1cc(F)ccc1F (stereo unspecified),17,95*,-0.24,3,i,·
